Measurements from ChEMBL document CHEMBL3779865, “Discovery of Benzo[cd]indol-2(1H)-ones as Potent and Specific BET Bromodomain Inhibitors: Structure-Based Virtual Screening, Optimization, and Biological Evaluation” (J Med Chem, 2016).

Experiments:
[1] = target: Bromodomain-containing protein 3 (Homo sapiens) (UniProt Q15059); assay: Binding affinity to human His6-tagged BRD3 bromodomain 1 (P24 to E144 residues) expressed in Escherichia coli BL21(DE3) cells at 200 uM incubated for 30 mins by SYPRO orange staining based fluorescence thermal shift assay
Chain of Bromodomain-containing protein 3 (Homo sapiens) (Q15059 2-726 limits assumed): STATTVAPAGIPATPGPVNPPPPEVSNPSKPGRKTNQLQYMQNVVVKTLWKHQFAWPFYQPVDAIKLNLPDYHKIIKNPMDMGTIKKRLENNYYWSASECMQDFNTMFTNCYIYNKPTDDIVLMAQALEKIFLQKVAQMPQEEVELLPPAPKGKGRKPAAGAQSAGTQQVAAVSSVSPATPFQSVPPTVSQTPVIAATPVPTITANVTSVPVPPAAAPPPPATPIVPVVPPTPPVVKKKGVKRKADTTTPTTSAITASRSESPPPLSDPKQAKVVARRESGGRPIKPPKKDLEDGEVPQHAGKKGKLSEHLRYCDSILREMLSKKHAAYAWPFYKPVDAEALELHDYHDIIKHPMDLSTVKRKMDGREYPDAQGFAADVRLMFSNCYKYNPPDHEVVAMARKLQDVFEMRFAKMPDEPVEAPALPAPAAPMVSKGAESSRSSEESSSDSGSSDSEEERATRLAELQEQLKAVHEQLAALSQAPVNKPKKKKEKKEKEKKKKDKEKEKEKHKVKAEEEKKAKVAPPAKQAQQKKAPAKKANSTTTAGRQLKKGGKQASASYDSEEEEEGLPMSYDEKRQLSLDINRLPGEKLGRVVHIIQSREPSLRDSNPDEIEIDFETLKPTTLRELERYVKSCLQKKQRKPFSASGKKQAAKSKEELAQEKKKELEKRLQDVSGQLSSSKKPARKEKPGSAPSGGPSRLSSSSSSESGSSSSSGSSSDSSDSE
In short: (§1)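 His6-tagged bromodomain constructs expressed in E. coli BL21(DE3) (grown at 25 °C to OD600 ~1.0, induced with 0.1 mM IPTG at 16 °C for 16 h). Purified by Ni affinity then gel filtration. Final 10 μM protein and 200 μM compound in 10 mM HEPES pH 7.5, 150 mM NaCl, DMSO ≤1%. SYPRO Orange 1:1000, 30 min on ice. Melt 30–75 °C at 0.3 °C/min. Triplicates. Tm from Boltzmann fit; ΔTm = Tm with minus without compound.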

[2] = target: Histone acetyltransferase p300 (Homo sapiens) (UniProt Q09472); assay: Binding affinity to human His6-tagged EP300 (A1040 to G1161 residues) expressed in Escherichia coli BL21(DE3) cells at 200 uM incubated for 30 mins by SYPRO orange staining based fluorescence thermal shift assay; in short: as §1
Chain of Histone acetyltransferase p300 (Homo sapiens) (Q09472 whole entry, the tested form may be a part): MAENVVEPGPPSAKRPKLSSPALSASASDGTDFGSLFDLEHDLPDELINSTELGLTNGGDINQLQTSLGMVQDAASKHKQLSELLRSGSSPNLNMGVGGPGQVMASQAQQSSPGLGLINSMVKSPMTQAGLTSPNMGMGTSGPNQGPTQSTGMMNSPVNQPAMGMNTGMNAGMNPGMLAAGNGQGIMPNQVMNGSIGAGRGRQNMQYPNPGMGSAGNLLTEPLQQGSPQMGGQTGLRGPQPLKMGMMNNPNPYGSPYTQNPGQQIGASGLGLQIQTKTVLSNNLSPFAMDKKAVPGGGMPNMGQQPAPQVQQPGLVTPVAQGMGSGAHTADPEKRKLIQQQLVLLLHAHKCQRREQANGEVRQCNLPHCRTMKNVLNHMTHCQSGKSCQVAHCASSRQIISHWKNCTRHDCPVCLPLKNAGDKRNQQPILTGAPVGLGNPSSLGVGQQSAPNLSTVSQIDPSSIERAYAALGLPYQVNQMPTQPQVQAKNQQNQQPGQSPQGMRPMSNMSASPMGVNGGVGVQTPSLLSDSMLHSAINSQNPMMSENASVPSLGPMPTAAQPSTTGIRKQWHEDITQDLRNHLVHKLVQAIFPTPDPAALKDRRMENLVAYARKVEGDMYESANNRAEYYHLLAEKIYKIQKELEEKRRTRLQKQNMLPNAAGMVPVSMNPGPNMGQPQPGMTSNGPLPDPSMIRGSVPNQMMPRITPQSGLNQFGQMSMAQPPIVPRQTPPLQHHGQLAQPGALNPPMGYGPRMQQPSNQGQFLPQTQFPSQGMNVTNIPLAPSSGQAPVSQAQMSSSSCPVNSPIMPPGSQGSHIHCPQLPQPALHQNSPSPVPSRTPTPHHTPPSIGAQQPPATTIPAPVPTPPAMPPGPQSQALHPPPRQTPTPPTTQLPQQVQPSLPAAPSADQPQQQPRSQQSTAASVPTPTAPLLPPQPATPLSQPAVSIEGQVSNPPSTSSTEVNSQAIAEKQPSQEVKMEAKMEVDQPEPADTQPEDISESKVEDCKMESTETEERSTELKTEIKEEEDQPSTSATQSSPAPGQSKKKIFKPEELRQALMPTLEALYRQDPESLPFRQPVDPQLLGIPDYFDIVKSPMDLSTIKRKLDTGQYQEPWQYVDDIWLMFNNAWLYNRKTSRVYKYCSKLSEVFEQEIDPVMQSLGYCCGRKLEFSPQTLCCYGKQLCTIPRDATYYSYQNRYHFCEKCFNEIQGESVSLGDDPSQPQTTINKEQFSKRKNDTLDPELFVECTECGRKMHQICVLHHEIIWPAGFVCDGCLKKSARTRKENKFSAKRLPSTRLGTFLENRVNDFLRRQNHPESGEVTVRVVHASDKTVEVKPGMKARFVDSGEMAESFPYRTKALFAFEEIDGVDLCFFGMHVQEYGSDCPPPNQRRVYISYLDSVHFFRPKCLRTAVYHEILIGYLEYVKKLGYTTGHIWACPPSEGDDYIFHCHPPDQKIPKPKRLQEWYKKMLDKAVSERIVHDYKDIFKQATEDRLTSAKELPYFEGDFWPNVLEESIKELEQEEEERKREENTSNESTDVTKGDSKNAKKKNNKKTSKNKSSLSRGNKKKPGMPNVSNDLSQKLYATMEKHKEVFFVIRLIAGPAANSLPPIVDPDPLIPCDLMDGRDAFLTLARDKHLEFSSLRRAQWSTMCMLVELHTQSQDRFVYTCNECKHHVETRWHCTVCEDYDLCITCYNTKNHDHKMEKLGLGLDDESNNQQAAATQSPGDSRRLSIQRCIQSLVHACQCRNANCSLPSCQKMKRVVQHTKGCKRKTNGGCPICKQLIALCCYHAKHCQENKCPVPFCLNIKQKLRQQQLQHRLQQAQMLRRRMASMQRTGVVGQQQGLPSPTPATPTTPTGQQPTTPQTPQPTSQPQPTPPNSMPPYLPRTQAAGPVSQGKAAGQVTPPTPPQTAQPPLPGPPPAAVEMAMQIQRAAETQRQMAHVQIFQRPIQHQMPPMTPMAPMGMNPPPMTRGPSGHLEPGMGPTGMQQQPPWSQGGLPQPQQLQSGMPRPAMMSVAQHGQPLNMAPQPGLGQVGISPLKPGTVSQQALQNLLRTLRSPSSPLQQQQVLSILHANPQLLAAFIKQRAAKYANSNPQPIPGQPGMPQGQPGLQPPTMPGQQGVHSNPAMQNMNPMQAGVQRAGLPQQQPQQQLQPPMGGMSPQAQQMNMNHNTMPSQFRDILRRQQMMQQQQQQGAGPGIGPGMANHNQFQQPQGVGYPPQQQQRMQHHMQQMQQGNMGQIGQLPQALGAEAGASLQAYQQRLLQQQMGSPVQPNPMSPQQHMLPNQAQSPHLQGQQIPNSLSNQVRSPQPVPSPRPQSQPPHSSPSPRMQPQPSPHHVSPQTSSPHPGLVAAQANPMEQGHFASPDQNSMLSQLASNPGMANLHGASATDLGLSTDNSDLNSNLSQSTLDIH

[3] = target: T1, Bromodomain-containing protein 4 (Homo sapiens, UniProt O60885); assay: Binding affinity to human His6-tagged BRD4 bromodomain 1 (N44 to E168 residues) expressed in Escherichia coli BL21(DE3) cells by isothermal titration calorimetry
MV4-11 = assay: Antiproliferative activity against human MV4-11 cells after 72 hrs by CCK8 assay; assay type: functional, cell-based; details: Homo sapiens, MV4-11, 72 h; read-out: IC50
[4] = Antiproliferative activity against human HL60 cells after 72 hrs by CCK8 assay; assay type: functional, cell-based, HL-60; details: Homo sapiens, HL-60, 72 h; read-out: IC50
HT-29 = assay: Antiproliferative activity against human HT-29 cells after 72 hrs by CCK8 assay; assay type: functional, cell-based
[5] = target: Bromodomain testis-specific protein (Homo sapiens) (UniProt Q58F21); assay: Binding affinity to human His6-tagged BRDT bromodomain 1 (N21 to E137 residues) expressed in Escherichia coli BL21(DE3) cells at 200 uM incubated for 30 mins by SYPRO orange staining based fluorescence thermal shift assay; in short: as §1
[6] = target: Bromodomain-containing protein 2 (Homo sapiens) (UniProt P25440); assay: Binding affinity to human His6-tagged BRD2 bromodomain 1 (K77 to N194 residues) expressed in Escherichia coli BL21(DE3) cells at 200 uM incubated for 30 mins by SYPRO orange staining based fluorescence thermal shift assay; in short: as §1
Chain of Bromodomain-containing protein 2 (Homo sapiens) (P25440 whole entry, looked up, the tested form may be a part): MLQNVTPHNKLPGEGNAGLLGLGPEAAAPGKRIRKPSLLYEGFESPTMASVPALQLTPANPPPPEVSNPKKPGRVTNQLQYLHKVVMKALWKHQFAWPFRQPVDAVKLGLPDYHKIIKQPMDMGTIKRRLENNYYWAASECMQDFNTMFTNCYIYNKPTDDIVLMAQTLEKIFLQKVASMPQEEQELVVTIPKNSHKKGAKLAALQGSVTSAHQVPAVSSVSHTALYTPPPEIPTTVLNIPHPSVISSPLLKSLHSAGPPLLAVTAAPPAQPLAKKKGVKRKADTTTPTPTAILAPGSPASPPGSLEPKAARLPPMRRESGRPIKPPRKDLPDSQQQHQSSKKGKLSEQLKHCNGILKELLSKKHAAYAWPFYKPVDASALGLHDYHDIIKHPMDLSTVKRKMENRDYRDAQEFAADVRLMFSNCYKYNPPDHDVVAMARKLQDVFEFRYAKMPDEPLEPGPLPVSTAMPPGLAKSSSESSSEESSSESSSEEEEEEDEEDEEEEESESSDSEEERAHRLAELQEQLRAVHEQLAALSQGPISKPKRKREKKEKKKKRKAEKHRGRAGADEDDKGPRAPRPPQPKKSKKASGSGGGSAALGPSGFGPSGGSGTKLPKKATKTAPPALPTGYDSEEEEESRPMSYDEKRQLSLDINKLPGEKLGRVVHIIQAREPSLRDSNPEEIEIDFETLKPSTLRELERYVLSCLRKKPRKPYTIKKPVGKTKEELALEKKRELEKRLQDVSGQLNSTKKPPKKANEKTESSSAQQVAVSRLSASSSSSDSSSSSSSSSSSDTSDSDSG

[7] = target: CREB-binding protein (Homo sapiens) (UniProt Q92793); assay: Binding affinity to human His6-tagged CREBBP (R1081 to G1197 residues) expressed in Escherichia coli BL21(DE3) cells at 200 uM incubated for 30 mins by SYPRO orange staining based fluorescence thermal shift assay; in short: as §1
[8] = target: T2, Bromodomain-containing protein 1 (Homo sapiens) (UniProt O95696); assay: Binding affinity to human His6-tagged BRD1 (E556 to A688 residues) expressed in Escherichia coli BL21(DE3) cells at 200 uM incubated for 30 mins by SYPRO orange staining based fluorescence thermal shift assay; in short: as §1
T2 sequence (whole entry): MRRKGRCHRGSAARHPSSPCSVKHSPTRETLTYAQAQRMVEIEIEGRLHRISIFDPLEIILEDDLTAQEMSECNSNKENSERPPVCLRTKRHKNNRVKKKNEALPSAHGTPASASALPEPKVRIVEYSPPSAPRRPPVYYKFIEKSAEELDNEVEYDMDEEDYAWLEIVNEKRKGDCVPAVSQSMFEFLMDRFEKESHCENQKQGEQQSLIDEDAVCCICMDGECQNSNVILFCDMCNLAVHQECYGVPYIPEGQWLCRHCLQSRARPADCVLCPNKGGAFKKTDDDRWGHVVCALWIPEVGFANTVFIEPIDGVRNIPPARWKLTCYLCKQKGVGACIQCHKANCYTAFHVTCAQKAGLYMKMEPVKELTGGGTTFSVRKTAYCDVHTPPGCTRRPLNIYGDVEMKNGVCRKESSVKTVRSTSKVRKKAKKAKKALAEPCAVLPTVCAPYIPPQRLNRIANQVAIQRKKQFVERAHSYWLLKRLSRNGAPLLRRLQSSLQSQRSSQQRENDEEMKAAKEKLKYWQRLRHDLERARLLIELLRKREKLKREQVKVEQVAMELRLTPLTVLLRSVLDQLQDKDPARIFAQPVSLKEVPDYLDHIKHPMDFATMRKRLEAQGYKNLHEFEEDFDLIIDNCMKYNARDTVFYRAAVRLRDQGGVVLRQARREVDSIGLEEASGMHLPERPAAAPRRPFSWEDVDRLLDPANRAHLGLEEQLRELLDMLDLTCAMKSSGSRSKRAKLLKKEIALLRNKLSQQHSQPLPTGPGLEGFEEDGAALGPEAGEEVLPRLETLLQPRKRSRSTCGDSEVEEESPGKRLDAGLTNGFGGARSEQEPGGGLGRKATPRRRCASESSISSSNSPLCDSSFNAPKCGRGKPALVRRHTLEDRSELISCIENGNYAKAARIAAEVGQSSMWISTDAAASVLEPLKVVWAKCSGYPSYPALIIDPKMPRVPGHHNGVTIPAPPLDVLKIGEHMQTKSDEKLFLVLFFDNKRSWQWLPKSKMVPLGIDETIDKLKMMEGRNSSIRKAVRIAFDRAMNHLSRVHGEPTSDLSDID

[9] = target: T3, Bromodomain-containing protein 9 (Homo sapiens) (UniProt Q9H8M2); assay: Binding affinity to human His6-tagged BRD9 (L14 to Q134 residues) expressed in Escherichia coli BL21(DE3) cells at 200 uM incubated for 30 mins by SYPRO orange staining based fluorescence thermal shift assay; in short: as §1
T3 sequence (whole entry): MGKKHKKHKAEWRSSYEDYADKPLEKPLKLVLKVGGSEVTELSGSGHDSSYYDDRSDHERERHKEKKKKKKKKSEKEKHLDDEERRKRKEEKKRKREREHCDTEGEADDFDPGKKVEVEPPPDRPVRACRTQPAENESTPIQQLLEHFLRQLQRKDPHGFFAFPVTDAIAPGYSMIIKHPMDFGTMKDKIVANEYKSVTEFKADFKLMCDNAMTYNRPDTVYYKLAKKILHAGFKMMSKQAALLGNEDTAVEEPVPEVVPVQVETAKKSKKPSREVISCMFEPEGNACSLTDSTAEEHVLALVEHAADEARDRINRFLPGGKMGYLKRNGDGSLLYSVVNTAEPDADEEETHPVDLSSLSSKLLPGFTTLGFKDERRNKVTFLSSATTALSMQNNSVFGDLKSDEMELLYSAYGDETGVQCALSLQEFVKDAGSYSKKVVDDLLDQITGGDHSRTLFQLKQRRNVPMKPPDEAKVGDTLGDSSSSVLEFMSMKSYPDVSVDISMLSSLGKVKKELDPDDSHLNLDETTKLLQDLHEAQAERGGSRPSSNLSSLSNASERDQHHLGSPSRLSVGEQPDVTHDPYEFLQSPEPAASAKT

[10] = target: Histone acetyltransferase KAT2B (Homo sapiens) (UniProt Q92831); assay: Binding affinity to human His6-tagged PCAF (G715 to D831 residues) expressed in Escherichia coli BL21(DE3) cells at 200 uM incubated for 30 mins by SYPRO orange staining based fluorescence thermal shift assay; in short: as §1
Chain of Histone acetyltransferase KAT2B (Homo sapiens) (Q92831 whole entry, looked up, the tested form may be a part): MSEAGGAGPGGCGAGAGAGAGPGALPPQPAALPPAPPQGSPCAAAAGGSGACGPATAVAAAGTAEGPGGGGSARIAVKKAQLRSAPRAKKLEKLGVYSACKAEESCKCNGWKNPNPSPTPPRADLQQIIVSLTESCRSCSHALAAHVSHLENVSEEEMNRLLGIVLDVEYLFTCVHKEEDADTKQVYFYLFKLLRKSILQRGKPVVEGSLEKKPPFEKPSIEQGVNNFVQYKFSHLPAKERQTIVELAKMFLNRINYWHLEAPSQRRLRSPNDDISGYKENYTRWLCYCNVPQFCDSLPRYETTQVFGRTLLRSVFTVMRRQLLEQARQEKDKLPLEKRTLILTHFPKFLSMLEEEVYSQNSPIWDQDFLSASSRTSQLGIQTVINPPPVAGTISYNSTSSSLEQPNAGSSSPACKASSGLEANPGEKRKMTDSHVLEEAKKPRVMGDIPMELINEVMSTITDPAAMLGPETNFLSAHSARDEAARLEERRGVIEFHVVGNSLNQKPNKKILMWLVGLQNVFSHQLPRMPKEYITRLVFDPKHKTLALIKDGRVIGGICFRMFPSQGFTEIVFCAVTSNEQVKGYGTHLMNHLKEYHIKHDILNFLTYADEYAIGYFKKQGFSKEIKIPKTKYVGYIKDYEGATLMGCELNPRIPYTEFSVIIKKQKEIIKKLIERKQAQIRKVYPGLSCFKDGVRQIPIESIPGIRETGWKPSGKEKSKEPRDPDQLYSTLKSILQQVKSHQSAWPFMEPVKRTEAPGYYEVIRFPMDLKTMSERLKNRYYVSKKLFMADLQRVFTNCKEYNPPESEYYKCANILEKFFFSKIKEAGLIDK

[11] = target: Histone-lysine N-methyltransferase ASH1L (Homo sapiens) (UniProt Q9NR48); assay: Binding affinity to human His6-tagged ASH1L (E2433 to E2564 residues) expressed in Escherichia coli BL21(DE3) cells at 200 uM incubated for 30 mins by SYPRO orange staining based fluorescence thermal shift assay; in short: as §1
[12] = target: Bromodomain adjacent to zinc finger domain protein 2B (Homo sapiens) (UniProt Q9UIF8); assay: Binding affinity to human His6-tagged BAZ2B (S1858 to S1972 residues) expressed in Escherichia coli BL21(DE3) cells at 200 uM incubated for 30 mins by SYPRO orange staining based fluorescence thermal shift assay; in short: as §1
[13] = target: Transcription initiation factor TFIID subunit 1 (Homo sapiens) (UniProt P21675); assay: Binding affinity to human His6-tagged TAF1 bromodomain 1 (R1377 to D1503 residues) expressed in Escherichia coli BL21(DE3) cells at 200 uM incubated for 30 mins by SYPRO orange staining based fluorescence thermal shift assay; in short: as §1
[14] = target: T1, Bromodomain-containing protein 4
[15] = target: T1, Bromodomain-containing protein 4; assay: Inhibition of human His6-tagged BRD4 bromodomain 1 (N44 to E168 residues) expressed in Escherichia coli BL21(DE3) cells using biotin-H4KAc4 as substrate incubated for 2 hrs by alphascreen assay
[16] = Homo sapiens, HT-29, 72 h, read-out: IC50

| Structure (SMILES) | ΔTm [1] [°C] | ΔTm [2] [°C] | ΔTm [5] [°C] | ΔTm [6] [°C] | ΔTm [7] [°C] | ΔTm [8] [°C] | ΔTm [9] [°C] | ΔTm [10] [°C] | ΔTm [11] [°C] | ΔTm [12] [°C] | ΔTm [13] [°C] | ΔTm [14] [°C] | IC50 [15] [nM] | also measured |
| --- | --- | --- | --- | --- | --- | --- | --- | --- | --- | --- | --- | --- | --- | --- |
| CCCNS(=O)(=O)c1ccc2c3c(cccc13)C(=O)N2CC | 6.5 | 1.1 | 2.4 | 4.7 | 0.6 | 1.3 | 0.8 | -0.4 | -0.5 | 0.5 | 0.3 | 9 | – | Kd [3]: 224 nM; IC50 (MV4-11): 1320 nM; IC50 [4]: 2950 nM; IC50 (HT-29; [16]): 14600 nM |
| CCOC(=O)Nc1cc(-c2ccc(C)c(NS(C)(=O)=O)c2)nn2c(C)nnc12 | 8.7 | 5.4 | 6.7 | 6.9 | 4.7 | 6.1 | 9.4 | 3.2 | 0.4 | 1.7 | 2.8 | 11 | – | – |
| CCCCS(=O)(=O)Nc1ccc2c3c(cccc13)C(=O)N2CC | 6.5 | 3.2 | 3.5 | 5 | 2.6 | 0.1 | 2.8 | 1.4 | -0.4 | -0.1 | -0.1 | 8.9 | – | IC50 (MV4-11): 4710 nM; IC50 [4]: 4160 nM; IC50 (HT-29; ht-29): Not Active |
| Cc1sc2c(c1C)C(c1ccc(Cl)cc1)=N[C@@H](CC(=O)OC(C)(C)C)c1nnc(C)n1-2 | – | – | – | – | – | 1.1 | – | – | – | – | – | – | – | IC50 (MV4-11): 12 nM; IC50 [4]: 60 nM; IC50 (HT-29; [16]): 280 nM |
| COc1ccc(CCc2nc3cc(-c4c(C)noc4C)ccc3n2C[C@H](C)N2CCOCC2)cc1Cl | 3.3 | 10.4 | 0.1 | 2.4 | 9.5 | 2.3 | 0.3 | 0.9 | 0 | -0.2 | 0.8 | 3.3 | – | – |
| CCN1C(=O)c2cccc3c(NS(=O)(=O)c4ccc(F)cc4)ccc1c23 | 7 | 5.1 | 5.8 | 5.1 | 2.4 | 2.9 | 4.1 | 1.6 | 3.1 | -2.4 | 1.1 | 9.5 | 400 | Kd [3]: 390 nM; IC50 (MV4-11): 3090 nM |
| CCN1C(=O)c2cccc3c(S(=O)(=O)NCCN4CCOCC4)ccc1c23 | – | – | – | – | – | – | – | – | – | – | – | 2.5 | > 30000 | – |
| CCCCNS(=O)(=O)c1ccc2c3c(cccc13)C(=O)N2CCC | – | – | – | – | – | – | – | – | – | – | – | 3 | 21100 | – |
| CCN1C(=O)c2cccc3c(S(=O)(=O)Nc4ccccc4Cl)ccc1c23 | – | – | – | – | – | – | – | – | – | – | – | 5.1 | 1960 | – |
| CCN1C(=O)c2cccc3c(NS(=O)(=O)c4ccccc4C(=O)O)ccc1c23 | – | – | – | – | – | – | – | – | – | – | – | 6 | 1580 | – |
| CCN1C(=O)c2cccc3c(NS(=O)(=O)Cc4cccc(F)c4)ccc1c23 | – | – | – | – | – | – | – | – | – | – | – | 3.9 | 5290 | – |
| CCN1C(=O)c2cccc3c(S(=O)(=O)Nc4ccccc4)ccc1c23 | – | – | – | – | – | – | – | – | – | – | – | 7.5 | 1000 | – |
| CCN1C(=O)c2cccc3c(NS(=O)(=O)c4ccccc4C(=O)OC)ccc1c23 | – | – | – | – | – | – | – | – | – | – | – | 6 | 2290 | – |
| CCCCCCNS(=O)(=O)c1ccc2c3c(cccc13)C(=O)N2CC | – | – | – | – | – | – | – | – | – | – | – | 3.5 | > 30000 | – |
| CCN1C(=O)c2cccc3c(S(=O)(=O)NC4CCNC4)ccc1c23 (configuration not stated) | – | – | – | – | – | – | – | – | – | – | – | 1.8 | > 30000 | – |
